Positions of bridges follow the written chain, without caps; N, C: chain ends. Residues, ends and D or L forms follow the SMILES beside them.
Legend:
[1] = Apparent solubility by absorbance at 280 nm; format: physicochemical; conditions: PBS pH 7.4, absorbance at 280 nm
In short: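 About 1 mg test peptide in 200 μL PBS pH 7.4; upper reportable limit 5 mg/mL. Vortexed 30 s, centrifuged 13000g for 5 min. Supernatant A280 converted to concentration by Beer–Lambert, using extinction coefficients from each peptide's Trp and Tyr count. Samples kept at 4 °C and re-read at 24 and 48 h. Mean and standard deviation of three readings per sample.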

[2] = target: complement C3 (Homo sapiens, UniProt P01024); assay: Complement inhibition across biochemical and functional assays; conditions: C3b ELISA, C5b-9 ELISA, hemolytic assay
[3] = phase II, NCT00473928 and NCT01157065; cited from earlier work

complement C3, sequence (P01024 23-667 limits assumed): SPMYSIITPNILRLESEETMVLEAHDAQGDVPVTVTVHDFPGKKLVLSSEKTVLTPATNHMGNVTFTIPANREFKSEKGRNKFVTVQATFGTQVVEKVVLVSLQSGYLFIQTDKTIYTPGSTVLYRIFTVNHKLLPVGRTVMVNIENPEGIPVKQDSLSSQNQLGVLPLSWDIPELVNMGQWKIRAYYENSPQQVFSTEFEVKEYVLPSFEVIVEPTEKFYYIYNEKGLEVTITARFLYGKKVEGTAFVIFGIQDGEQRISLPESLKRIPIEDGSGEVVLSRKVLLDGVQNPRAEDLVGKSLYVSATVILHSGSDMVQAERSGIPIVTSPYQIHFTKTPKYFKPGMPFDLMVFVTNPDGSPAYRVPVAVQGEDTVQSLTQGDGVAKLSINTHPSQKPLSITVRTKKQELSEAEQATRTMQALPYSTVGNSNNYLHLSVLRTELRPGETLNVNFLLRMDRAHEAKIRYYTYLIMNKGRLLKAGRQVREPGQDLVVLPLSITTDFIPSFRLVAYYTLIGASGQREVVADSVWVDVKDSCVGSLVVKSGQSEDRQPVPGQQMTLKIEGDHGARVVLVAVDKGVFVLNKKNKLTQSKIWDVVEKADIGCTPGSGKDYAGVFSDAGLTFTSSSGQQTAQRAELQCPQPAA
complement C3, sequence (P01024 672-1663 partner limits assumed): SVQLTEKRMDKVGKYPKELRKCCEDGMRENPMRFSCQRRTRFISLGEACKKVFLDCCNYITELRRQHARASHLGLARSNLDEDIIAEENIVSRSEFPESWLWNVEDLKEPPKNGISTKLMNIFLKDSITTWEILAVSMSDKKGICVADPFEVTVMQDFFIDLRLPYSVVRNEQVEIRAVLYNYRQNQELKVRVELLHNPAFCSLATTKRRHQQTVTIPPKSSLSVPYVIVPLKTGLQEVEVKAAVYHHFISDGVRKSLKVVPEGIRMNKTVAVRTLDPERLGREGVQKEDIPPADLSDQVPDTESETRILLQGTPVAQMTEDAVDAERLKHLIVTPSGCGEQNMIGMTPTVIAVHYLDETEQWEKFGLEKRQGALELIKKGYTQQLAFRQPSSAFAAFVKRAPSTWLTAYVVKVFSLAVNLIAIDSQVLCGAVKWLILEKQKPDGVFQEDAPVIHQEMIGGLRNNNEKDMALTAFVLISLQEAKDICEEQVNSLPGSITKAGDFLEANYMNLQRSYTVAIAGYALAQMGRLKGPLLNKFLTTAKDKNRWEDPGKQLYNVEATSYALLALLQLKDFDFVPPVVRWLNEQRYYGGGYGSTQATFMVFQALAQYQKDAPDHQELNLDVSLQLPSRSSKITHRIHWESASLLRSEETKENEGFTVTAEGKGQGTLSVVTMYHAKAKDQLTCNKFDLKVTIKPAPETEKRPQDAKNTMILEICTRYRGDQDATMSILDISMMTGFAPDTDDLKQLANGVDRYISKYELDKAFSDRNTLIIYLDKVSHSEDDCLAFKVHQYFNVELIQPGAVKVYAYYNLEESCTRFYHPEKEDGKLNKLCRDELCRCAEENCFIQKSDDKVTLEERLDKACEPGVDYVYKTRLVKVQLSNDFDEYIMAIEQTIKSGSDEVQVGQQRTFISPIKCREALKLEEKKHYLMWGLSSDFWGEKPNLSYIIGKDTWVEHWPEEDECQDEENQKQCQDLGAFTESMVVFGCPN

Row | Compound | Solubility, in words [1] | Complement inhibitory activity relative to controls, in words [2] | Retinal thickness in AMD patients in comparison to ranibizumab [3]
1 | CC[C@H](C)[C@H](NC(=O)[C@H](CO)NC(=O)[C@H](CCCNC(=N)N)NC(C)=O)C(=O)N[C@H]1CSSC[C@@H](C(=O)N[C@H](C(N)=O)[C@@H](C)O)NC(=O)[C@H](CCCNC(=N)N)NC(=O)[C@H](Cc2c[nH]cn2)NC(=O)[C@H](C)NC(=O)CNC(=O)[C@H](Cc2c[nH]c3ccccc23)NC(=O)[C@H](CC(=O)O)NC(=O)[C@H](CCC(N)=O)NC(=O)[C@H](Cc2c[nH]c3ccccc23)NC(=O)[C@H](C(C)C)NC1=O [Peptide 9, Ac-RSICV W QDWG A HRCT-NH2] | greatly improved aqueous solubility | inhibitory activity similar to meW4A9 | –
2 | CC(=O)N[C@@H](CC(N)=O)C(=O)N[C@@H](CC(N)=O)C(=O)N[C@@H](CC(C)C)C(=O)N[C@H]1CSSC[C@@H](C(=O)N[C@H](C(N)=O)[C@@H](C)O)NC(=O)[C@H](CCCNC(=N)N)NC(=O)[C@H](Cc2c[nH]cn2)NC(=O)[C@H](C)NC(=O)CNC(=O)[C@H](Cc2c[nH]c3ccccc23)NC(=O)[C@H](CC(=O)O)NC(=O)[C@H](CCC(N)=O)NC(=O)[C@H](Cc2c[nH]c3ccccc23)NC(=O)[C@H](C(C)C)NC1=O [Peptide 7, Ac-NNLCV W QDWG A HRCT-NH2] (Ac-NNLCVWQDWGAHRCT-NH2; disulfide 4-14) | greatly improved aqueous solubility | inhibitory activity similar to meW4A9 | –
3 | CC[C@H](C)[C@H](NC(C)=O)C(=O)N[C@H]1CSSC[C@@H](C(=O)N[C@H](C(N)=O)[C@@H](C)O)NC(=O)[C@H](CCCNC(=N)N)NC(=O)[C@H](Cc2c[nH]cn2)NC(=O)[C@@](C)(CC)NC(=O)CNC(=O)[C@H](Cc2c[nH]c3ccccc23)NC(=O)[C@H](CC(=O)O)NC(=O)[C@H](CCC(N)=O)NC(=O)[C@H](Cc2c[nH]c3ccccc23)NC(=O)[C@H](C(C)C)NC1=O [Peptide 3, Ac- ICV W QDWG{Rea}HRCT-NH2] | greatly improved aqueous solubility | inhibitory activity similar to meW4A9 | –
4 | C=CC[C@@]1(C)NC(=O)CNC(=O)[C@H](Cc2c[nH]c3ccccc23)NC(=O)[C@H](CC(=O)O)NC(=O)[C@H](CCC(N)=O)NC(=O)[C@H](Cc2c[nH]c3ccccc23)NC(=O)[C@H](C(C)C)NC(=O)[C@@H](NC(=O)[C@@H](NC(C)=O)[C@@H](C)CC)CSSC[C@@H](C(=O)N[C@H](C(N)=O)[C@@H](C)O)NC(=O)[C@H](CCCNC(=N)N)NC(=O)[C@H](Cc2c[nH]cn2)NC1=O [Peptide 4, Ac- ICV W QDWG{Aal}HRCT-NH2] | greatly improved aqueous solubility | inhibitory activity similar to meW4A9 | –
5 | CC[C@H](C)[C@H](NC(C)=O)C(=O)N[C@H]1CSSC[C@@H](C(=O)N[C@H](C(N)=O)[C@@H](C)O)NC(=O)[C@H](CCCNC(=N)N)NC(=O)[C@H](Cc2c[nH]cn2)NC(=O)[C@](C)(CC)NC(=O)CNC(=O)[C@H](Cc2c[nH]c3ccccc23)NC(=O)[C@H](CC(=O)O)NC(=O)[C@H](CCC(N)=O)NC(=O)[C@H](Cc2c[nH]c3ccccc23)NC(=O)[C@H](C(C)C)NC1=O [Peptide 5, Ac- ICV W QDWG{Sea}HRCT-NH2] | greatly improved aqueous solubility | inhibitory activity similar to meW4A9 | –
6 | CC(=O)N[C@@H](CC(N)=O)C(=O)N[C@@H](CCCNC(=N)N)C(=O)N[C@@H](CC(C)C)C(=O)N[C@H]1CSSC[C@@H](C(=O)N[C@H](C(N)=O)[C@@H](C)O)NC(=O)[C@H](CCCNC(=N)N)NC(=O)[C@H](Cc2c[nH]cn2)NC(=O)[C@H](C)NC(=O)CNC(=O)[C@H](Cc2c[nH]c3ccccc23)NC(=O)[C@H](CC(=O)O)NC(=O)[C@H](CCC(N)=O)NC(=O)[C@H](Cc2c[nH]c3ccccc23)NC(=O)[C@H](C(C)C)NC1=O [Peptide 8, Ac-NRLCV W QDWG A HRCT-NH2] (Ac-NRLCVWQDWGAHRCT-NH2; disulfide 4-14) | greatly improved aqueous solubility | inhibitory activity similar to meW4A9 | –
7 | CC[C@H](C)[C@H](NC(C)=O)C(=O)N[C@H]1CSSC[C@@H](C(=O)N[C@H](C(N)=O)[C@@H](C)O)NC(=O)[C@H](CCCNC(=N)N)NC(=O)[C@H](Cc2c[nH]cn2)NC(=O)[C@H](C)NC(=O)CNC(=O)[C@H](Cc2c[nH]c3ccccc23)NC(=O)[C@H](CC(=O)O)NC(=O)[C@H](CCC(N)=O)NC(=O)[C@H](Cc2cn(C)c3ccccc23)NC(=O)[C@H](C(C)C)NC1=O [meW4A9, Ac- ICV{meW}QDWG A HRCT-NH2] | – | – | did not yield reduced retinal thickness

Reference: PMC4306506 (Journal of Medicinal Chemistry, 2014)
